Test results reported in PMC5595133 (Theranostics, 2017).

Columns and labels:
B16 cells = assay: Cell cycle assay by flow cytometry; assay type: cell-based, mouse; details: 50 nM (calculated by free DM1), 12 h
[1] = In vivo safety examination; set-up: species or system C57BL/6 mice
In short: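 This used the B16 s.c. model in C57BL/6 mice with tail-vein dosing in saline. Body weight was recorded every other day. On day 25 after implantation, 500 μL of blood was taken without heparin and centrifuged (4000 rpm, 5 min); ALT and AST were measured in serum. 20 μL of peripheral blood went for WBC, RBC and platelet counts by autoanalyzer. Heart, liver, spleen, kidney and lung were formalin-fixed, paraffin-embedded, cut at 5 μm and H&E-stained for light microscopy.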

HUVEC cells = assay: Cell cycle assay by flow cytometry; assay type: cell-based, human; details: 50 nM (calculated by free DM1), 12 h
MCF-7 cells = assay: Cell cycle assay by flow cytometry; assay type: cell-based, human; details: 50 nM (calculated by free DM1), 12 h

COc1cc2cc(c1Cl)N(C)C(=O)C[C@H](OC(=O)[C@H](C)N(C)C(=O)CCS)[C@]1(C)O[C@H]1[C@H](C)[C@@H]1C[C@@](O)(NC(=O)O1)[C@H](OC)/C=C/C=C(\C)C2 [DM1, Maytansinoid DM1]
percentage of cells in G2/M phase (B16 cells): 58.26%
body weight change versus saline ([1]; B16 tumor-bearing C57BL/6 mice, 400 μg/kg DM1 i.v. every other day x5, n=6): significant body weight loss
H&E histology of major organs (heart, liver, spleen, lung, kidney) ([1]; end of test, 200×): severer organic damages
count of white blood cells (WBC) ([1]; peripheral blood at the end of test, n=6, compared with the normal value): decreased the count
liver function, circulating ALT and AST ([1]; serum on day 25, n=6): obvious hepatic cytolysis
percentage of cells in G2/M phase (HUVEC cells): 42.23%
percentage of cells in G2/M phase (MCF-7 cells): 57.18%
